# Data reported in ChEMBL document CHEMBL1137146, “Thiourea inhibitors of herpesviruses. Part 3: Inhibitors of varicella zoster virus” (Bioorg Med Chem Lett, 2004).
# Test system: Human alphaherpesvirus 3
# Assay: inhibitory concentration against Varicella zoster virus
# Format: functional, organism-based
# Conditions: not given
# Procedure, shortened: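 Compounds serially diluted and tested in duplicate against VZV. IC50 obtained by curve fitting with a sigmoidal Hill slope (0–100) model. The rest of the assay procedure follows earlier published work and is not given here.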
row,IC50 [nM],Compound
1,700,C[C@@H](NC(=S)Nc1ccc(NC(=O)c2ccccc2F)cc1)c1ccccc1 (stereo in doubt; 9)
2,> 19100,C[C@@H](NC(=S)Nc1ccc(NC(=O)c2ccccc2F)cc1)c1ccccc1 (stereo in doubt; 10)
3,49100,C[C@@H](NC(=S)Nc1ccc(NC(=O)c2ccccc2F)cc1)c1ccc(Br)cc1 (stereo in doubt; 12)
4,130,C[C@@H](NC(=S)Nc1ccc(NC(=O)c2ccccc2F)cc1)c1ccc(Br)cc1 (stereo in doubt; 11)

# Same assay, conditions: Human alphaherpesvirus 3
row,IC50 [nM],Compound
1,110,CC(/N=C(\S)Nc1ccc(NC(=O)c2ccccc2F)c(C#N)c1)c1cc2ccccc2o1 (stereo not drawn)
2,190,CC(/N=C(\S)Nc1ccc(-c2cc(Cc3ccccc3)no2)cc1)c1ccc(F)cc1 (stereo not drawn)
3,90,CC(/N=C(\S)Nc1ccc(NC(=O)c2ccc3ccccc3n2)cc1)c1ccc(F)cc1 (stereo not drawn)
4,110,CC(/N=C(\S)Nc1ccc(NC(=O)c2ccccc2F)c(C#N)c1)c1ccc(F)cc1 (stereo not drawn)
5,> 17600,CCC(/N=C(\S)Nc1ccc(NC(=O)c2ccccc2F)cc1)c1ccc(F)cc1 (stereo not drawn)
6,> 26300,O=C(Nc1ccc(N/C(S)=N/Cc2ccccc2)cc1)c1ccccc1F
7,9480,CC(/N=C(\S)Nc1ccc(NC(=O)c2ccccc2F)cc1)c1c[nH]c2ccccc12 (stereo not drawn)
8,960,CC(/N=C(\S)Nc1ccc(NC(=O)c2ccccc2F)cc1)c1ccc(C#N)cc1 (stereo not drawn)
9,1540,COc1cc(NC(=O)c2ccccc2F)ccc1/N=C(\S)NC(C)c1ccc(F)cc1 (stereo not drawn)
10,180,CC(/N=C(\S)Nc1ccc(NC(=O)c2cc3ccccc3cn2)cc1)c1ccc(F)cc1 (stereo not drawn)
11,60,CC(/N=C(\S)Nc1ccc(NC(=O)c2ccccc2F)c(C(F)(F)F)c1)c1ccc(F)cc1 (stereo not drawn)
12,210,CC(/N=C(\S)Nc1ccc(NC(=O)c2ccccc2F)cc1)c1ccc(Cl)cc1 (stereo not drawn)
13,600,CC(/N=C(\S)Nc1ccc(NC(=O)c2ccccc2F)cc1)c1ccc(F)cc1 (stereo not drawn)
14,180,CC(/N=C(\S)Nc1ccc(NC(=O)c2ccccc2F)cc1)c1cc2ccccc2o1 (stereo not drawn)
15,1370,CC(/N=C(\S)Nc1ccc(NC(=O)c2ccccc2F)cc1Cl)c1ccc(F)cc1 (stereo not drawn)
16,190,CC(/N=C(\S)Nc1ccc(-c2cc(-c3ccnc4ccccc34)no2)cc1)c1ccc(F)cc1 (stereo not drawn)
17,1300,CC(NC(=S)Nc1ccc(NC(=O)c2ccccc2F)cc1)c1ccccc1 (stereo not drawn)
18,3560,CC(/N=C(\S)Nc1ccc(NC(=O)c2ccccc2F)cc1)c1csc2ccccc12 (stereo not drawn)
19,9700,CC(C)(/N=C(\S)Nc1ccc(NC(=O)c2ccccc2F)cc1)c1ccccc1
20,30,CC(NC(=O)Nc1ccc(NC(=O)c2ccccc2F)c(C#N)c1)c1ccc(F)cc1 (stereo not drawn)
21,420,CC(NC(=S)Nc1ccc(NC(=O)c2ccccc2F)cc1)c1ccc(Br)cc1 (stereo not drawn)
22,570,CCOc1cc(N/C(S)=N/C(C)c2ccc(F)cc2)ccc1NC(=O)c1ccccc1F (stereo not drawn)
23,990,Cc1cc(NC(=O)c2ccccc2F)ccc1N/C(S)=N/C(C)c1ccc(F)cc1 (stereo not drawn)
24,120,Cc1cc(N/C(S)=N/C(C)c2ccc(F)cc2)ccc1NC(=O)c1ccccc1F (stereo not drawn)
25,90,COc1cc(N/C(S)=N/C(C)c2ccc(F)cc2)ccc1NC(=O)c1ccccc1F (stereo not drawn)
26,190,COc1ccccc1C(=O)Nc1ccc(N/C(S)=N/C(C)c2ccc(F)cc2)cc1 (stereo not drawn)
27,70,CC(/N=C(\S)Nc1cc(Br)c(NC(=O)c2ccccc2F)c(Br)c1)c1ccc(F)cc1 (stereo not drawn)
28,110,CC(NC(=O)Nc1ccc(NC(=O)c2ccccc2F)c(C#N)c1)c1cc2ccccc2o1 (stereo not drawn)
29,4510,CC(/N=C(\S)Nc1ccc(NC(=O)c2ccccc2F)cc1)c1ccc2ccccc2c1 (stereo not drawn)
